Bioassay records: PubChem, Sanford-Burnham Center for Chemical Genomics
This is a sample that favours compounds with a hit; in the whole collection about 1.8% have one here.
hiPSC survival – hiPSC single-cell survival enhancement; ATPlite luminescence; 100% = ROCK inhibitor wells, 0% = DMSO; survival enhancement, % at 20 µM; hit rate 0.044% among 360,000; AID 602274; in the data active = survival enhancement above about 18%;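 also: cells exposed to compounds for 16 hours before the ATP read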
MIN6 prolif-1 – MIN6 beta-cell proliferation induction; proliferation, % at 10 µM; hit rate 0.29% among 330,000; MIN6 cells proliferation, ATPlite luminescence, 48 h; cells starved in 0.2% serum; 100% = growth in 10% serum;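 active = compounds whose signal lies at least 3.5 SD above the mean of all wells on their plate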
FLuc stim CS – firefly luciferase counter-screen for stimulation assays; P08659; ATPlite luciferase biochemical, luminescence, 10 min; 0 = ATP-free wells, 1 = DMSO control; activation factor at 10 µM; 200,000 tested, under 10 active;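 active = luciferase activation factor, scaled between plate controls, of at least 2 with compound at 10 µM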
Target sequence (P08659 whole entry, looked up): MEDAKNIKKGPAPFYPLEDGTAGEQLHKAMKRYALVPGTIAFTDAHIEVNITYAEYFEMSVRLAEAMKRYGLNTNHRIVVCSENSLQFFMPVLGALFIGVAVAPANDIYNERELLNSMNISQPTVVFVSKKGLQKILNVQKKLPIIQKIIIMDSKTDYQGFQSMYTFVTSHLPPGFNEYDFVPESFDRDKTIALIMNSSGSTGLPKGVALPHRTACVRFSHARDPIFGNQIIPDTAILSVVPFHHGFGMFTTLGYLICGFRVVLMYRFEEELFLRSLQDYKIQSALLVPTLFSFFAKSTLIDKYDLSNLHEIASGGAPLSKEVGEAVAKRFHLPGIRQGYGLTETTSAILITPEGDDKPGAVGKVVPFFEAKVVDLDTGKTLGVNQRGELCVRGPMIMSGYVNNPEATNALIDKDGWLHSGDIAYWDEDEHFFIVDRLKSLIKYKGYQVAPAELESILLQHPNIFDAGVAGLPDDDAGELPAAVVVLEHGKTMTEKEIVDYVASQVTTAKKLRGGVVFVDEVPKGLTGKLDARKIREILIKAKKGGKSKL
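Material: Luciferase/luciferin reagent mix | Doses: Test compounds dosed from 2 mM stocks in 100% DMSO | Timing: 10 min incubation after luciferase reagent addition, room temperature | Measured by: Luminescence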
TRAIL sens C8 – sensitizes caspase-8 expressing cells to TRAIL; NB7+C8 cells + TRAIL, ATPlite viability luminescence; hit rate 1% among 360,000; inhibition (viability loss, TRAIL sensitization), % at 10 µM; AID 624354;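 active = compounds causing at least 50% loss of cell viability in the single-dose screen, relative to plate controls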
FLuc inhib CS – inhibits firefly luciferase, flagging false hits in luciferase inhibition screens | ATPLite firefly luciferase biochemical luminescence, 10 min | inhibition, % at 10 µM | hit rate 1.5% among 200,000;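 active = inhibition above about 50% when tested at 10 µM, limit read from the data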
PPC-1+TRAIL kill – kills PPC-1 cancer cells in the presence of TRAIL. PPC-1 cells + TRAIL, ATPLite viability luminescence. cell killing (% activity), % at 4 µM or 5 µM. hit rate 0.41% among 220,000;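 active = cell killing above 50% in the first pass at 4 µM, then a duplicate retest at 5 µM averaging 50% or more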
PPC1 cytotox – kills PPC-1 cells; shares compounds with PPC-1+TRAIL kill; PPC-1 viability, ATPlite luminescence, overnight; cytotoxicity, % at 5 µM; hit rate 50% among 1,200; AID 1447;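 active = reconfirmed compounds whose average cytotoxicity reaches 50% or more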
MIN6 prolif-2 – MIN6 beta-cell replication induction, confirmed. shares compounds with MIN6 prolif-1. MIN6 beta-cell proliferation, ATPlite luminescence, 48 h; cells kept in 0.2% serum; scaled between 0.2% and 10% serum. proliferation increase, % at 50 µM. 920 tested, under 10 active. AID 463095;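 active = proliferation increase above 40% at any of the four tested concentrations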
Of the large screens only hits and unclear results are named; the others gave an inactive call (follow-up assays come after a bar, where shown).

CNC(=O)O/N=C/c1nn(C(=O)C(C)(C)C)cc1Br	MIN6 prolif-1 5.1 (no result: FLuc stim CS, FLuc inhib CS) | MIN6 prolif-2 inactive
CCC(=NCc1cccnc1)c1c(O)n(-c2ccc(C)cc2)c(=O)[nH]c1=O	none (no result: FLuc stim CS, FLuc inhib CS)
CS(=O)(=O)Nc1ccc(Cc2noc(-c3ccc4[nH]cc(CCN)c4c3)n2)cc1	none (no result: hiPSC survival, TRAIL sens C8)
CCOC(=O)CNC(=O)N1Cc2ccccc2-n2nncc2C1	none (no result: MIN6 prolif-1, FLuc stim CS, FLuc inhib CS, PPC-1+TRAIL kill)
CCC1(OC(=O)c2ccccc2)CC(C)N(C)CC1C (stereo not given)	MIN6 prolif-1 7.0 (no result: FLuc stim CS, FLuc inhib CS, PPC-1+TRAIL kill) | MIN6 prolif-2 inactive
COC(=O)c1ccccc1NC(=O)N1C[C@@H]2C[C@@H](C1)c1cccc(=O)n1C2	none (no result: FLuc stim CS, FLuc inhib CS, PPC-1+TRAIL kill)
COc1cc2occc2c2oc(=O)ccc12	none
Cn1c(O)c(C=NCCOc2ccc(Cl)cc2)c(=O)n(C)c1=O	none
Cn1ncnc2c(=O)n(C)c(=O)nc1-2	TRAIL sens C8 96.0, PPC-1+TRAIL kill 89.3 | PPC1 cytotox 90.3
Cc1ccc(-n2c(-c3cccs3)nc3ccccc3c2=O)cc1	MIN6 prolif-1 9.3 | MIN6 prolif-2 inactive
CC1=CC(=C2C(=O)NC(=S)NC2=O)C=C(C(F)(F)F)N1Cc1ccccc1	none
CCCCC(=O)N/N=C/c1c(O)n(Cc2ccco2)c(=O)[nH]c1=O	none
COc1ccc2c(c1)/C(=C/c1cnc[nH]1)C(=O)N2	MIN6 prolif-1 18.5 (no result: FLuc stim CS, FLuc inhib CS, PPC-1+TRAIL kill) | MIN6 prolif-2 inactive
CC[C@H]1C2C[C@H]3[C@@H]4N(C)c5ccccc5C45C[C@H](C2[C@H]5O)N3[C@@H]1O (stereo not given in full)	none (no result: FLuc stim CS, FLuc inhib CS, PPC-1+TRAIL kill)
O=c1oc2ccccc2c(O)c1C(c1ccccn1)c1c(O)c2ccccc2oc1=O	MIN6 prolif-1 8.0 (no result: FLuc stim CS, FLuc inhib CS) | MIN6 prolif-2 inactive
O=C(CCc1nnc2ccc(NCc3ccc(F)cc3)nn12)N1CCC2(CC1)OCCO2	none (no result: FLuc stim CS, FLuc inhib CS, PPC-1+TRAIL kill)
O=C(N/N=C/c1c(O)n(Cc2ccco2)c(=O)[nH]c1=O)c1ccccc1O	MIN6 prolif-1 8.0 (no result: FLuc stim CS, FLuc inhib CS) | MIN6 prolif-2 inactive
c1ccc(P(c2ccccc2)c2ccccn2)cc1	MIN6 prolif-1 5.8 (no result: FLuc stim CS, FLuc inhib CS) | MIN6 prolif-2 inactive
CCN(CC)C(=O)COc1cc(C)cc2oc(=O)c3c(c12)CCCC3	MIN6 prolif-1 6.6 (no result: FLuc stim CS, FLuc inhib CS, PPC-1+TRAIL kill) | MIN6 prolif-2 inactive
CCOC(=O)C(c1c(O)c2ccccc2oc1=O)c1c(O)c2ccccc2oc1=O	none (no result: MIN6 prolif-1, FLuc stim CS, FLuc inhib CS, PPC-1+TRAIL kill)
CC(NC(=O)Oc1ccccc1)C(c1cccs1)N1CCOCC1 (stereo not given)	none
CC(=NCCN1CCOCC1)c1c(O)n(-c2ccccc2C)c(=O)[nH]c1=O	MIN6 prolif-1 12.1 | MIN6 prolif-2 inactive
Cn1c(O)c(C=NCCN2CCN(C(=O)c3ccccc3)CC2)c(=O)n(C)c1=O	MIN6 prolif-1 9.6 | MIN6 prolif-2 inactive
Cc1ccc(CCN2CC(C(=O)N3CCC4(CC3)OCCO4)CC2=O)cc1 (stereo not given)	none
COc1cc2ccc(=O)oc2c2ccoc12	MIN6 prolif-1 11.7 | MIN6 prolif-2 inactive
CC(Cc1ccccc1)NC(=O)/C=C/C(=O)O (stereo not given)	MIN6 prolif-1 7.3 | MIN6 prolif-2 inactive
CC1(C)C2([N+](=O)[O-])CNCC1([N+](=O)[O-])CNC2	none
Cc1cc(N)n(C2CCN(C)CC2)n1	none
CN1CCN(C(=O)COc2ccc3ccccc3c2)CC1	none (no result: FLuc stim CS, FLuc inhib CS, PPC-1+TRAIL kill)
Cc1cccc(N2CCc3c2nc2ccccc2c3N)c1	none
C[C@H]1C[C@@H](C)C(=O)[C@@H]([C@H](O)CC2CC(=O)NC(=O)C2)C1	none | PPC1 cytotox inactive
CCC(=NCCN1CCOCC1)c1c(O)n(-c2ccccc2C)c(=O)[nH]c1=O	none
CN1CCN(C(=O)COc2ccc(-c3nc4ccccc4s3)cc2)CC1	TRAIL sens C8 91.7, FLuc inhib CS 96.4, PPC-1+TRAIL kill 91.8 | PPC1 cytotox 91.2
CC1=CC(=C2C(=O)NC(=O)NC2=O)C=C(C(F)(F)F)N1Cc1ccccc1	MIN6 prolif-1 9.2 | MIN6 prolif-2 inactive
